Test results: publication PMC9202693 (The Journal of General Physiology, 2022)
“Also recorded” adds a separate entry of the source. Like-named read-outs stand apart in the source and are kept apart here. Positions of bridges follow the written chain, without caps; N, C: chain ends. Residues, ends and D or L forms follow the SMILES beside them. No end group written: not given here.

How the values were obtained:
CD4^+ TEM lymphocytes [1] = assay: LDH cytotoxicity assay; type: cell-based, human; settings: for cytotoxicity (LDH): 24 h culture, 1.5 μM Cm28 or 50 nM rMgTx, quiescent or TCR-activated cells, three independent experiments
Procedure, shortened: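 CD4+ TEM cells, unstimulated or anti-CD3-stimulated, were cultured 24 h with or without test peptide. Medium samples were mixed with LDH reaction substrate for 30 min in the dark, then stop solution was added. Activity was taken as A490 minus A680, and percent cytotoxicity was calculated against controls. Spontaneous and maximum controls were sterile water and lysis buffer (45 min, 37°C). Positive control: 50 mM NaN3. Three donors, two technical repeats, mean ± SEM.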

hKCa3.1 = assay: Selectivity, patch-clamp, hKCa3.1 in CHO cells; type: cell-based, human; settings: 150 nM Cm28, 8–20 pulses (2–5 min), n ≥ 3
Procedure, shortened: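 Whole-cell KCa3.1 currents recorded with 150-ms ramps to +50 mV from −120 mV every 10 s. Bath (mM): 145 Na L-aspartate, 5 KCl, 10 HEPES, 5.5 glucose, 2.5 CaCl2, 1 MgCl2, pH 7.4. Pipette (mM): 150 K-Asp, 5 HEPES, 8.5 CaCl2, 1.0 MgCl2, pH 7.22. Peak I/I0 at 150 nM after 8–20 pulses (2–5 min); mean ± SEM, n ≥ 3.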

hKV1.5 = assay: Selectivity, patch-clamp, hKV1.5 in CHO cells; type: cell-based, human; settings: 150 nM Cm28, 8–20 pulses (2–5 min), n ≥ 3
Procedure, shortened: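 Whole-cell KV1.5 currents recorded in normal bath (mM): 145 NaCl, 5 KCl, 2.5 CaCl2, 1 MgCl2, 5.5 glucose, 10 HEPES, pH 7.35. Remaining current fraction calculated as the ratio of peak currents with and without 150 nM test compound after 8–20 repeated depolarizing pulses (2–5 min). Reported as mean ± SEM, n ≥ 3.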

KV1.2 [2] = target: T1, KV1.2 (Homo sapiens, UniProt P16389); assay: Voltage dependence of activation; type: cell-based; settings: KV1.2, 2 nM Cm28
T1 sequence (P16389 whole entry): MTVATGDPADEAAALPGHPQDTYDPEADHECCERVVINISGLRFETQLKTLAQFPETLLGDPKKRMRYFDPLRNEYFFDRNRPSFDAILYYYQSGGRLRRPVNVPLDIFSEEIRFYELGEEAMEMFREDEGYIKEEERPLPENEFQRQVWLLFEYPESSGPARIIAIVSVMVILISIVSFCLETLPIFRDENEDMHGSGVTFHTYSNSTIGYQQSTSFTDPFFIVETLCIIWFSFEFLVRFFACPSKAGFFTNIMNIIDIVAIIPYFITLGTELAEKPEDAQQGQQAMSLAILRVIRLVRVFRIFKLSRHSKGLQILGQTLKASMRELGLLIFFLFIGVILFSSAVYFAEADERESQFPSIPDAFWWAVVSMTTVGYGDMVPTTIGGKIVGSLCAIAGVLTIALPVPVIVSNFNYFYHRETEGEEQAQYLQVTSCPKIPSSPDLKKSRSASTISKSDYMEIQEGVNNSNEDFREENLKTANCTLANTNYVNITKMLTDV
Procedure, shortened: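 CHO cells were transiently transfected with GFP-tagged hKV1.2 and recorded by whole-cell clamp 24–36 h later at 20–25°C. For G-V, 300-ms steps from −70 to +80 mV in 10 mV increments were applied, with tail currents at −120 mV normalized to the maximum. For instantaneous I-V, 200-ms ramps to +50 mV were used. Pulses were given every 15 s. Traces are three-trace averages in control and at equilibrium block.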

hKV1.1 = assay: Selectivity, patch-clamp, hKV1.1 in CHO cells; type: cell-based, human
Procedure, shortened: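 hKV1.1 (KCNA1, GFP-tagged vector) transiently transfected into CHO cells with Lipofectamine; GFP-positive cells recorded 24–36 h later by whole-cell voltage clamp. Normal bath (mM): 145 NaCl, 5 KCl, 2.5 CaCl2, 1 MgCl2, 5.5 glucose, 10 HEPES, pH 7.35. Remaining current fraction = peak current with/without 150 nM toxin at equilibrium block; mean ± SEM.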

KV1.3 [3] = target: T2, KV1.3 (Homo sapiens, UniProt P22001); type: cell-based
T2 sequence (P22001 whole entry, the tested form may be a part): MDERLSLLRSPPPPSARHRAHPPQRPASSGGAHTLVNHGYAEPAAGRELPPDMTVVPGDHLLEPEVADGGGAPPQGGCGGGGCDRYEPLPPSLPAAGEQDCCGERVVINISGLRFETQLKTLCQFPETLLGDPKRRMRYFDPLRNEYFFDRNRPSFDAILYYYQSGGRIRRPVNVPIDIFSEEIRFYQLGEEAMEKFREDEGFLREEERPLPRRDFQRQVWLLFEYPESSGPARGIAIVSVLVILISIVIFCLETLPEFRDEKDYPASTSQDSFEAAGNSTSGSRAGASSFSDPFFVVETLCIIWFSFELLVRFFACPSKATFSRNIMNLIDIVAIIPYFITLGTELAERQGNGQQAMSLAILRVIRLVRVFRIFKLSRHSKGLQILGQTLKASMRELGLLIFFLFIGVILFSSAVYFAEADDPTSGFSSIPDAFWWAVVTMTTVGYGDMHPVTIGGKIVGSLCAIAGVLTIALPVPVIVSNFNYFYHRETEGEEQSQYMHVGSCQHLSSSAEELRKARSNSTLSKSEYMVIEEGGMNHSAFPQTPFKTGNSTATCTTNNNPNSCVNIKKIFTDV
Procedure, shortened: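 PBMCs from healthy donors were cultured 3–6 days in RPMI 1640 with 10% FBS and PHA (2, 5 or 10 µg/ml) to raise KV1.3. Whole-cell currents were evoked by 15-ms pulses to +50 mV from −120 mV every 15 s at 20–25°C, with gravity perfusion. Remaining current fraction was peak I/I0 at equilibrium block. Points (3–5 records each) were Hill-fitted for Kd and H. Perfusion control was 10 mM TEA+; wash-out used toxin-free solution.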

hNaV1.5 = assay: Selectivity, patch-clamp, hNaV1.5 in CHO cells; type: cell-based, human; settings: 150 nM Cm28, 8–20 pulses (2–5 min), n ≥ 3
Procedure, shortened: (§1)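 Whole-cell Na+ currents evoked by 15-ms steps to 0 mV every 10 s. Normal Na+-based bath, pH 7.35. Pipette (mM): 10 NaCl, 105 CsF, 10 HEPES, 10 EGTA, pH 7.2. Remaining peak current fraction at 150 nM after 8–20 pulses (2–5 min); mean ± SEM, n ≥ 3. NaV1.4 was recorded in HEK293 cells stably expressing the channel.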

hNaV1.4 = assay: Selectivity, patch-clamp, hNaV1.4 in human embryonic kidney 293 cells; type: cell-based; settings: 150 nM Cm28, 8–20 pulses (2–5 min), n ≥ 3
Procedure, shortened: as §1

KV1.3 [4] = target: T2, KV1.3; assay: Binding kinetics of Cm28 block of KV1.3; type: cell-based
Procedure, shortened: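 Activated human peripheral T lymphocytes (PHA-stimulated PBMCs) recorded by whole-cell voltage clamp in normal Na+-based bath, pH 7.35. 15-ms pulses to +50 mV from Vh −120 mV every 15 s. Wash-in and wash-out time courses of normalized peak current fitted with single exponentials. 1/τon and 1/τoff versus toxin concentration fitted by linear regression to give kon and koff, assuming simple bimolecular binding.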

KV1.2 [5] = target: T1, KV1.2; assay: Binding kinetics of Cm28 block of KV1.2; type: cell-based
Procedure, shortened: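 KV1.2 transiently transfected into CHO cells; GFP-positive cells recorded 24–36 h post-transfection by whole-cell voltage clamp. Normal bath (mM): 145 NaCl, 5 KCl, 2.5 CaCl2, 1 MgCl2, 5.5 glucose, 10 HEPES, pH 7.35. 15-ms pulses to +50 mV from Vh −120 mV every 15 s with 2 nM toxin. Normalized peak current versus time fitted single-exponentially for wash-in/wash-out (τon, τoff); kon, koff from bimolecular model.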

hKV11.1 (hERG1) = assay: Selectivity, patch-clamp, hKV11.1 in human embryonic kidney 293 cells; type: cell-based; settings: 150 nM Cm28, 8–20 pulses (2–5 min), n ≥ 3
Procedure, shortened: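 HEK293 cells stably expressing hKV11.1. Pipette (mM): 140 KCl, 2 MgCl2, 10 HEPES, 10 EGTA, pH 7.3. Step to +20 mV (1.25 s) from Vh −80 mV, then −40 mV (2 s), every 30 s. Peak tail current I/I0 at 150 nM after 8–20 pulses; n ≥ 3.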

hHV1 = assay: Selectivity, patch-clamp, hHV1 in CHO cells; type: cell-based, human; settings: 150 nM Cm28, 8–20 pulses (2–5 min), n ≥ 3
Procedure, shortened: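 Whole-cell proton current measured with a 1.0-s ramp to +100 mV from Vh −60 mV every 15 s. Bath (mM): 60 Na L-aspartate, 80 MES, 5.5 glucose, 6 MgCl2, pH 7.4. Pipette (mM): 90 Na L-aspartate, 80 MES, 6 MgCl2, 3.3 glucose, pH 6.17. Remaining current fraction (peak I/I0) taken at 150 nM after 8–20 pulses; mean ± SEM, n ≥ 3.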

[6] = system: IL2R expression in CD4^+ TEM lymphocytes; assay: Expression of IL2R; type: cell-based, human
Procedure, shortened: (§2)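 CD4+ TEM cells were isolated from healthy-donor PBMCs by negative magnetic selection and held at 1 × 10^6 cells/ml in RPMI 1640 with 10% FBS. They were pre-incubated 30 min with test peptide, then stimulated 24 h at 37°C on plate-bound anti-CD3 (OKT3, 1 µg/well) with toxin kept present. Cells were stained 20 min at 4°C with anti-CD25 and anti-CD154. Gating was FSC/SSC, 10,000 events. MFI was normalized to the stimulated untreated control. Duplicates, three donors.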

KV1.2 [7] = target: T1, KV1.2; assay: Whole-cell patch-clamp block of KV1.2 current, transiently transfected CHO cells; type: cell-based
Procedure, shortened: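 hKV1.2 was expressed transiently in CHO cells, and GFP-positive cells were recorded 24–36 h after transfection. Whole-cell currents were evoked by 15-ms pulses to +50 mV from −120 mV every 15 s at 20–25°C, with leak below 10%, using gravity perfusion. RCF was peak I/I0 at equilibrium block.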

mKCa1.1 = assay: Selectivity, patch-clamp, mKCa1.1 in human embryonic kidney 293 cells; type: cell-based; settings: 150 nM Cm28, 8–20 pulses (2–5 min), n ≥ 3
Procedure, shortened: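 HEK293 cells stably expressing mKCa1.1 recorded in whole-cell mode in normal bath (145 NaCl, 5 KCl, 2.5 CaCl2, 1 MgCl2, 5.5 glucose, 10 HEPES mM, pH 7.35). Cells depolarized to +100 mV for 600 ms from Vh −100 mV. Peak I/I0 at 150 nM after 8–20 pulses (2–5 min); mean ± SEM, n ≥ 3.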

[8] = system: CD40L expression in CD4^+ TEM lymphocytes; assay: Expression of CD40L; type: cell-based, human
Procedure, shortened: as §2

KV channels = settings: ref Bartok et al., 2014, cited from earlier work
CD4^+ TEM lymphocytes [9] = assay: Cell viability, Zombie NIR flow cytometry; type: cell-based, human; settings: 24 h culture, 1.5 μM Cm28 or 50 nM rMgTx, quiescent or TCR-activated cells, three independent experiments
[10] = 1.5 µM Cm28, anti-CD3–activated, 24 h
[11] = US + Cm28 (1.5 µM), not exposed to anti-CD3
[12] = 5 nM rMgTx, 30 min pre-incubation, 24 h anti-CD3 stimulation, decreased to

Molecule: [N-]=[N+]=[N-].[Na+] [NaN3, sodium azide]
- cytotoxicity (LDH), positive control (CD4^+ TEM lymphocytes [1]; 50 mM NaN3): 15%

Molecule: CC(C)[C@@H]1NC(=O)[C@@H]2CSSC[C@H](NC(=O)[C@@H](N)CCCCN)C(=O)N[C@@H](CCCNC(=N)N)C(=O)N[C@@H](CCC(=O)O)C(=O)N[C@H]3CSSC[C@H](NC(=O)[C@H](CCCCN)NC(=O)CNC(=O)[C@H](CC(N)=O)NC1=O)C(=O)N[C@@H](C(C)C)C(=O)N[C@H](C(=O)N1CCC[C@H]1C(=O)N[C@@H](C)C(=O)O)CSSC[C@H](NC(=O)[C@H](CO)NC(=O)[C@@H]1CCCN1C(=O)[C@H](CO)NC(=O)[C@H]([C@@H](C)O)NC(=O)[C@H](CC(N)=O)NC(=O)CNC3=O)C(=O)N[C@@H](Cc1ccc(O)cc1)C(=O)N[C@@H](Cc1ccccc1)C(=O)N[C@@H](CO)C(=O)NCC(=O)N[C@@H](CC(N)=O)C(=O)N2 [Cm28] (H-KCRECGNTSPSCYFSGNCVNGKCVCPA-OH; disulfide 2-18, 5-23, 12-25; N-terminus assumed)
- inhibition of KCa3.1 (hKCa3.1): did not inhibit
- inhibition of KV1.5 (hKV1.5): did not inhibit
- shift in G-V curve / activation threshold (KV1.2 [2]): did not introduce any substantial shift in the G-V curve of KV1.2
- reduction of KV1.1 current (hKV1.1; 150 nM Cm28, equilibrium block): ~27%
- fold less affinity for KV1.1 (vs KV1.2 and KV1.3) (hKV1.1; compared with KV1.2 and KV1.3): ~400 fold
- inhibition of KV1.1 (hKV1.1; text of Discussion, high concentration ∼100× of Kd for KV1.3): did not inhibit
- Hill coefficient (H) (KV1.3 [3]; KV1.3, Hill fit of dose-response, n = 3–5): 0.93
- inhibition at 0.002 µM (KV1.3 [3]; read-out: inhibition of current at block equilibrium): ~58%
- time for 90% recovery from block (KV1.3 [3]; wash-out with toxin-free solution after 2 nM Cm28): 10 min
- inhibition of NaV1.5 (hNaV1.5): did not inhibit
- inhibition of NaV1.4 (hNaV1.4): did not inhibit
- koff (KV1.3 [4]): 0.0028 ± 0.000215 s⁻¹
- kon (KV1.3 [4]): 1.3e+06 M⁻¹ s⁻¹
- koff (KV1.2 [5]): 0.0013 s⁻¹
- kon (KV1.2 [5]): 1.1e+06 M⁻¹ s⁻¹
- inhibition of KV11.1 (hKV11.1 (hERG1)): did not inhibit
- cytotoxicity (LDH) (CD4^+ TEM lymphocytes [1]): < 1%
- inhibition of hHV1 (hHV1): did not inhibit
- IL2R expression in activated cells [6, 10]: strongly inhibited; also recorded: significantly reduced
- IL2R expression in unstimulated cells [6, 11]: no change
- Hill coefficient (H) (KV1.2 [7]; KV1.2, Hill fit of dose-response, n = 3–5): 1.04
- recovery from block, % of control current (KV1.2 [7]; wash-out with toxin-free solution after 2 nM Cm28, took several minutes): ~85%
- inhibition of KCa1.1 (mKCa1.1): did not inhibit
- CD40L expression in activated cells [8, 10]: strongly inhibited; also recorded: significantly reduced
- CD40L expression in unstimulated cells [8, 11]: no change

Molecule: MgTx (TIINVKCTSPKQCLPPCKAQFGQSAGAKCMNGKCKCYPH; UniProt P40755 1-39, looked up)
- block of KV1.x channel subtypes (KV channels): blocks more than one KV1.x channel subtypes with high affinity
- block of KV1.x channel subtypes (KV channels; listed as margatoxin): blocks different KV channels

Molecule: rMgTx (TIINVKCTSPKQCLPPCKAQFGQSAGAKCMNGKCKCYPH; ends and bridges not checked; cysteine pairing not given here; UniProt P40755 1-39, looked up) [reference compound]
- viable cells (CD4^+ TEM lymphocytes [9]): ≥ 90%
- cytotoxicity (LDH) (CD4^+ TEM lymphocytes [1]): < 2%
- IL2R expression, normalized to stimulated non-treated control [6, 12]: ~48%
- CD40L expression, normalized to stimulated non-treated control [8, 12]: ~51%

Molecule: CC[N+](CC)(CC)CC.[Cl-] [TEA^+, reference compound]
- inhibition in peak current, perfusion control (KV1.3 [3]; 10 mM TEA^+, KV1.3): ~50%

Molecule: ChTx [reference compound]
- block of KV1.x channel subtypes (KV channels): blocks more than one KV1.x channel subtypes with high affinity
- inhibition in peak current, perfusion control (KV1.2 [7]; 14 nM ChTx, KV1.2): ~50%
